The values below come from ChEMBL document CHEMBL1128450, “Mononucleoside phosphotriester derivatives with S-acyl-2-thioethyl bioreversible phosphate-protecting groups: intracellular delivery of 3'-azido-2',3'-dideoxythymidine 5'-monophosphate” (J Med Chem, 1995).

“And” between values parts separate entries of the source, which are not always exact repeats. Identical values can stand only once.

Series [1] can be described thus: Half life evaluated in Culture Medium(CM). In kind it is ADME. Particulars: for half-life: culture medium (CM). A digest of the protocol: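 Compounds at 5 × 10⁻⁵ M initial were incubated at 37 °C in RPMI 1640 with 10% heat-inactivated fetal calf serum. Crude aliquots were analysed by on-line ISRP precolumn-cleaning HPLC, with and without tetrabutylammonium ion-pairing, on a C18 column using an ammonium acetate pH 6.0/acetonitrile gradient. Species were quantified from peak areas at 266 nm. Half-lives were derived from pseudo-first-order rate constants fitted by mono- or polyexponential regression.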

The nature of series [2]: Half life evaluated in Total Cell Extract(TCE). Format: ADME. The note with it: for half-life: total cell extract (TCE). A digest of the protocol:
(§1)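 Compounds at 5 × 10⁻⁵ M initial were incubated at 37 °C in total cell extract from CEM-SS cells. Crude aliquots were analysed by on-line precolumn-cleaning HPLC, with and without ion-pairing reagent, on a C18 column using an ammonium acetate/acetonitrile gradient, with areas read at 266 nm. Half-lives came from pseudo-first-order rate constants fitted to kinetic models by exponential regression.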

The subject of series [3] is CEM/TK- (Homo sapiens). As to the kind of experiment: Antiviral activity in CEM/TK cell line infected with HIV-1 and cytotoxic concentration required to reduce the viability of uninfected cells by 50%.
For series [4], the system named is MT4. Nature of the series: Antiviral activity in MT-4 cell line infected with HIV-1 and Concentration required to inhibit the replication of HIV-1 by 50% was determined. Format: functional, cell-based. The note with it: Homo sapiens. A digest of the protocol:
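HIV-1 IIIB at 50 TCID50 adsorbed to MT-4 cells for 30 min, followed by two washes and 5 days of culture with graded compound concentrations. Protection from virus-induced cytopathogenicity was read by MTT reduction to formazan. EC50 was taken from a median effect plot, averaging at least three separate experiments.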

The test system of series [5] is CEM-SS. Nature of the series: Antiviral activity in CEM-SS cell line infected with HIV-1 and cytotoxic concentration required to reduce the viability of uninfected cells by 50%. Format: functional. Particulars: Homo sapiens. A digest of the protocol: (§2)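 Uninfected cells were exposed to compound for 5 days, and viability was read by colorimetric MTT test. Values average at least three separate experiments.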

For series [6], the system named is CEM/TK- (Homo sapiens). Nature of the series: Antiviral activity in CEM/TK cell line infected with HIV-1 and Concentration required to inhibit the replication of HIV-1 by 50% was determined.
Series [7] in a line: Selectivity Index measured as the ratio of CC50(CEM-SS) to EC50(CEM-SS). In kind it is functional.
Series [8] in a line: Selectivity Index measured as the ratio of CC50(CEM/TK) to EC50(CEM/TK). Format: functional.
Series [9] deals with MT4. Nature of the series: Antiviral activity in MT-4 cell line infected with HIV-1 and cytotoxic concentration required to reduce the viability of uninfected cells by 50%. In kind it is functional. The note with it: Homo sapiens. A digest of the protocol:
as §2

Series [10] relates to CEM-SS. Nature of the series: Antiviral activity in CEM-SS cell line infected with HIV-1 and Concentration required to inhibit the replication of HIV-1 by 50% was determined. Format: functional, cell-based. Particulars: Homo sapiens. A digest of the protocol:
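Cells infected with HIV-LAI at 100 TCID50 for 30 min, washed twice, then cultured with a range of compound concentrations for 5 days (6 days for CEM/TK⁻). Virus production was read as reverse transcriptase activity in the culture supernatant. EC50 was taken from a median effect plot of the dose–effect data, averaging at least three separate experiments.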

The nature of series [11]: Half life evaluated in Total Cell Extract(TCE) for determination 2. In kind it is ADME. In outline:
as §1

A short description of series [12]: Half life evaluated in Total Cell Extract(TCE) for determination 3. Format: ADME. A digest of the protocol: as §1
Series [13] can be described thus: Half life evaluated in Total Cell Extract(TCE) for determination 1. In kind it is ADME. A digest of the protocol: as §1

Consider `Cc1cn(C2CC(N=[N+]=[N-])C(COP(=O)(O)OCCSC(=O)C(C)(C)C)O2)c(=O)[nH]c1=O` (centres undefined), for which the half-life in [1] is 1280 min; in [2] it was 432 min.

As for `Cc1cn([C@H]2C[C@H](N=[N+]=[N-])[C@@H](COP(=O)(O)O)O2)c(=O)[nH]c1=O` [AZIDOTHYMIDINE MONOPHOSPHATE], in [1], the T1/2 was 72 h and 67 h; the half-life is 3000 min. In series [2], the T1/2 was 4 h and the half-life was 240 min.

With `CC(=O)SCCOP(=O)(O)OCC1OC(n2cc(C)c(=O)[nH]c2=O)CC1N=[N+]=[N-]` (centres undefined), the half-life in series [1] was 534 min; in series [2], less than 5 min.

`CC(=O)SCCOP(=O)(OCCSC(C)=O)OCC1OC(n2cc(C)c(=O)[nH]c2=O)CC1N=[N+]=[N-]` (centres undefined): the CC50 was more than 100 µM with CEM/TK- (Homo sapiens) [3], 93 µM in the series on CEM-SS [5] and 67 µM in the series with MT4 [9]. Further, the EC50 amounted to 50 nM in the series on MT4 [4], 49 nM in the series on CEM/TK- (Homo sapiens) [6] and 22 nM in the series on CEM-SS [10]. In addition, the Selectivity index in [7] was 4300; in series [8], more than 2050. For the same molecule, the half-life is 540 min in [1] and less than 5 min in series [2].

Turning to `Cc1cn([C@H]2C[C@H](N=[N+]=[N-])[C@@H](CO)O2)c(=O)[nH]c1=O` [ZIDOVUDINE], the CC50 is more than 100 µM in the series with CEM/TK- (Homo sapiens) [3], more than 100 µM in the series with CEM-SS [5] and 75 µM in the series on MT4 [9]. The EC50 in the series on MT4 [4] was 17 nM; in the series with CEM/TK- (Homo sapiens) [6], more than 100000 nM; in the series with CEM-SS [10] it was 6 nM. Also, the Selectivity index in series [7] was more than 17300.

With `Cc1cn(C2CC(N=[N+]=[N-])C(COP(=O)(O)OCCSC(=O)C(C)C)O2)c(=O)[nH]c1=O` (centres undefined), the half-life in [1] was 738 min; in series [2] it was 426 min.

In the case of `Cc1cn(C2CC(N=[N+]=[N-])C(COP(=O)(OCCSC(=O)c3ccccc3)OCCSC(=O)c3ccccc3)O2)c(=O)[nH]c1=O` (centres undefined), the CC50 in the series on CEM/TK- (Homo sapiens) [3], in the series with CEM-SS [5] and in the series on MT4 [9] was more than 1 µM throughout. The results for the EC50 with MT4 [4], with CEM/TK- (Homo sapiens) [6] and in the series on CEM-SS [10] were 76 nM, 320 nM and 125 nM, respectively. Moreover, the Selectivity index in series [7] is more than 8; in series [8], more than 4.

Consider `Cc1cn(C2CC(N=[N+]=[N-])C(COP(=O)(O)OCCS)O2)c(=O)[nH]c1=O` (centres undefined), for which the figures for the half-life in series [11], in series [12] and in series [13] were 540 min, 630 min and 138 min, respectively.

Turning to `Cc1cn(C2CC(N=[N+]=[N-])C(COP(=O)(OCCSSCCO)OCCSSCCO)O2)c(=O)[nH]c1=O` (centres undefined), the CC50 in the series on CEM/TK- (Homo sapiens) [3], in the series with CEM-SS [5] and in the series with MT4 [9] was more than 100 µM each time. The EC50 with MT4 [4] came to 54 nM; in the series on CEM/TK- (Homo sapiens) [6] it was 550 nM; with CEM-SS [10] it was 23 nM. For the same molecule, the Selectivity index in [7] was more than 4300; in series [8], more than 180.

On to `Cc1cn(C2CC(N=[N+]=[N-])C(COP(=O)(OCCSC(=O)C(C)(C)C)OCCSC(=O)C(C)(C)C)O2)c(=O)[nH]c1=O` (centres undefined), for which the CC50 in the series on CEM/TK- (Homo sapiens) [3], with CEM-SS [5] and in the series with MT4 [9] was more than 10 µM each time. Moreover, the EC50 was determined as 810 nM in the series on MT4 [4], 450 nM in the series on CEM/TK- (Homo sapiens) [6] and 15 nM in the series with CEM-SS [10]. Further, the Selectivity index is more than 670 in [7] and more than 22 in [8]. Besides, the figures for the half-life in series [1] and in series [2] were 6190 min and 63 min, respectively.

With `Cc1cn(C2CC(N=[N+]=[N-])C(COP(=O)(OCCSC(=O)C(C)C)OCCSC(=O)C(C)C)O2)c(=O)[nH]c1=O` (centres undefined), the CC50 in the series with CEM/TK- (Homo sapiens) [3], in the series with CEM-SS [5] and with MT4 [9] was more than 10 µM throughout. The EC50 is 48 nM in the series on MT4 [4], 520 nM in the series on CEM/TK- (Homo sapiens) [6] and 46 nM with CEM-SS [10]. Besides, the Selectivity index in [7] is more than 200; in series [8] it was more than 17. Besides, the half-life in series [1] is 540 min; in [2], 45 min.

`Cc1cn(C2CC(N=[N+]=[N-])C(COP(=O)(OCOC(=O)C(C)(C)C)OCOC(=O)C(C)(C)C)O2)c(=O)[nH]c1=O` (centres undefined): the CC50 in the series with CEM/TK- (Homo sapiens) [3] came to 65.5 µM; in the series with CEM-SS [5], 67 µM; with MT4 [9], 59 µM. Further, the concentration for a half-maximal effect (EC50) in the series with MT4 [4] worked out at 52 nM; with CEM/TK- (Homo sapiens) [6] it was 255 nM; with CEM-SS [10] it was 77 nM. The Selectivity index in [7] is 860; in series [8] it was 250.

As a reminder, the half-life is the time in which the quantity being followed falls by half. Higher therefore signals slow decline. As a reminder, the CC50 is the concentration that lowers cell viability or growth by half. A high value points to lower toxicity to the cells. For orientation: EC50 means the concentration at which the effect is half-maximal. A higher EC50 goes with a need for much substance.
